WT yeast gro inh – growth inhibition of WT yeast, mitochondrial fusion screen; mitochondrial fusion phenotypic screen, WT strain; inhibition, % at 10 µM; 190,000 tested, 2.1% active; AID 1362; in the data active = inhibition above about 58%; tested in S. cerevisiae
m-calpain inh – blocks pig calpain II enzyme activity; 220,000 tested, 0.37% active; inhibition, % at 16 µM; purified calpain II, fluorogenic peptide substrate, 30 min;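 active = inhibition above about 50%, limit read from the data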
Rad51 HR inh – Rad51 (human) homologous recombination inhibition. Q06609. hRad51 DNA strand exchange, fluorescence dequenching. inhibition, % at 10 µM. 200,000 tested, 0.085% active. AID 1385;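 active = inhibition above 40% at the single screening dose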
Target sequence (Q06609 whole entry, looked up): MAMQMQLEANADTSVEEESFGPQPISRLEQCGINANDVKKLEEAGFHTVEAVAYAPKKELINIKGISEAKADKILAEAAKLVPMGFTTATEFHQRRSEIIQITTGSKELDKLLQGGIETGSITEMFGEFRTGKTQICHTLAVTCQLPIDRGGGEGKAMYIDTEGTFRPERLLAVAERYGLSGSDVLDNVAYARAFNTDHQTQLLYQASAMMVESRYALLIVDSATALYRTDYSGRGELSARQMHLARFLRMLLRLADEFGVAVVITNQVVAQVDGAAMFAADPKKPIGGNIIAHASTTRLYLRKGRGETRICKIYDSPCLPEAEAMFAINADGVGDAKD
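Test system – preformed human Rad51 ssDNA filaments · Reagent – Donor/quencher-labelled 47-bp dsDNA substrate · Incubation – 37 °C 15-min filament assembly, 30-min compound preincubation, 15-min exchange · Signal – FRET fluorescence dequenching, excitation 485 nm, emission 520 nm · Read-out – percent inhibition from fluorescence, normalised to plate control and blank means · Benchmarks – plate control and blank wells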
PMI activator – increases human mannose-6-phosphate isomerase activity. P34949. purified human PMI, coupled resazurin fluorescence, 20 min; active compounds read high; 1 = vehicle control, 0 substrate-free wells. activation factor at 20 µM. 190,000 tested, 0.005% active;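 active = activation factor of 2 or more at 20 µM, relative to plate controls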
Lmaj promast – reduces viability of Leishmania major promastigotes. inhibition, % at 10 µM. 200,000 tested, 9% active. resazurin fluorescence viability; in the data active = inhibition above about 50%;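 note: promastigotes grown with compound for 44 hours at 28 °C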
PMI act hi M6P – PMI (human) activation, high substrate | P34949 | coupled PMI enzyme assay, resazurin fluorescence, 20 min; active compounds read high; 1 = untreated enzyme, 0 = substrate-free blank | activation factor at 20 µM | 190,000 tested, 0.34% active | AID 1216;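 active = activation factor of 2 or more at 20 µM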
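Test system: human PMI in coupled enzyme assay; Input: PMI at 15 ng/mL final; Medium: HEPES buffer, pH 7.4; Schedule: 20 min incubation at room temperature; Technique: resorufin fluorescence at Ex 544/Em 590 nm; Compound: 20 µM single dose; Probe or stimulus: Near-saturating mannose-6-phosphate, 1.0 mM.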
Large screens that a line does not name were inactive. Compounds with a hit are over-represented: about 9.8% of the library has one in this group of screens.

O=C(NC(=S)Nc1ccc(N2CCN(C(=O)c3ccccc3)CC2)cc1)c1cccs1	Lmaj promast 92
CCN(CC)c1ccc(C(=O)OCC(=O)Nc2cccc(S(=O)(=O)NC3=NCCCCC3)c2)cc1	none
N/C(Cc1nc(-c2ccc(Cl)cc2)cs1)=N/O	none (no result: WT yeast gro inh, PMI activator, Lmaj promast, PMI act hi M6P)
Cc1ccc(C)c2[nH]c(=O)c(C(c3nnnn3CCc3ccccc3)N3CCOCC3)cc12 (stereo not drawn)	Lmaj promast 100.1
O=C(Cc1ccccc1)Nc1cc(Cl)ccc1Sc1ccccc1	Lmaj promast 60
CCc1sc(NC(=O)c2cc3ccccc3oc2=O)nc1-c1cccs1	none
Cn1c(-c2cnn(-c3ccccc3)c2-n2cccc2)n[nH]c1=S	none
Cc1cc(NC(=S)N(Cc2ccc(Br)cc2)Cc2ccc(C(=O)O)cc2)ccc1Cl	WT yeast gro inh 70 (no result: Rad51 HR inh)
COc1ccc(S(=O)(=O)NCc2ccco2)cc1N(C)S(=O)(=O)c1ccccc1	Lmaj promast 60 (no result: Rad51 HR inh)
Cn1nnnc1Sc1ncnc2scc(-c3ccccc3)c12	Lmaj promast 70
CC(=O)Nc1ccc(C(=O)OCC(=O)Nc2ccccc2Sc2ccccc2)cc1	WT yeast gro inh 83 (no result: Rad51 HR inh)
COc1ccc(OC)c(-c2csc(NC(=O)CSc3ccc(Br)cc3)n2)c1	Lmaj promast 53
COc1ccc(/C=C(/NC(=O)c2ccco2)C(=O)N2CCc3ccccc32)cc1OC	none (no result: WT yeast gro inh, PMI activator, Lmaj promast, PMI act hi M6P)
COc1ccc(C(=O)Nc2cccc(-c3nnc(-c4ccco4)o3)c2)cc1	none
CCCC(=O)NCCc1ccc(S(N)(=O)=O)cc1	none
Cc1ccc(-c2cc(C(F)F)n3ncc(C(=O)Nc4c(C)nn(Cc5c(Cl)cccc5Cl)c4C)c3n2)cc1	none
COc1ccc2c(C)cc(SCC(=O)N3CCOCC3)nc2c1	none
Nc1cccc(C(=O)Nc2ccc3nc(-c4cccnc4)[nH]c3c2)c1	none (no result: Rad51 HR inh)
COc1c(C)cc(C(=O)C2CCCN(C(=O)c3ccc4cc[nH]c4c3)C2)cc1C (stereo not drawn)	Lmaj promast 64.6
COc1ccc(N2CCN(C(=O)C(C)(C)Oc3ccc(Cl)cc3)CC2)cc1	Lmaj promast 98.2
COc1ccc(/C=C/C2=CC(C)(C)NC(=S)N2)cc1	none
CC1CCc2c(nc3ncnn3c2NCCN(C)C)C1 (stereo not drawn)	none
O=C(NCCc1ccccc1)C1CCN(C(=O)c2ccc([N+](=O)[O-])cc2)CC1	none
O=C(CCNc1ccc(F)c(Cl)c1)c1ccco1	Lmaj promast 96
COc1cccc(CNC(=O)CCC2CCCN(Cc3cc4ccccc4o3)C2)c1 (stereo not drawn)	Lmaj promast 80
c1ccc(COc2ccccc2CNC23CC4CC(CC(C4)C2)C3)cc1	Lmaj promast 71
COc1ccc(/C(N)=N/OC(=O)c2ccc3c(c2)OCO3)cc1	none
O=S(=O)(c1ccccc1)c1nc(NC2CC2)sc1Cl	none
CC1CN(CC(O)COC(c2ccc(Cl)cc2)c2ccc(Cl)cc2)CC(C)O1 (stereo not drawn)	Lmaj promast 66.9
c1ccc(Oc2cccc(CN3CCOCC3)c2)cc1	Lmaj promast 100
O=C(CN(Cc1cccs1)C(=O)CNS(=O)(=O)c1ccc(Cl)cc1)NCC1CCCO1 (stereo not drawn)	none
COCCNC(=S)NCc1ccc2[nH]c3c(c2c1)CCCC3	none
O=C(CSc1nnc(-c2ccccc2O)n1-c1ccccc1)Nc1cccc(C(=O)O)c1	none
CCOc1cc(CNCc2ccncc2)cc(Br)c1OCc1ccc(F)cc1	Lmaj promast 93
CC1Cc2ccccc2N1C1=NS(=O)(=O)c2ccccc21 (stereo not drawn)	none
CCc1ccc(N2C(=O)CC(N3CCN(Cc4ccc5c(c4)OCO5)CC3)C2=O)cc1 (stereo not drawn)	none
COc1ccccc1-n1c(=O)c2c3c(sc2n2c(=S)[nH]nc12)CCC3	none
O=C(Nc1ccc(C(O)(C(F)(F)F)C(F)(F)F)cc1)c1ccc(Cl)c([N+](=O)[O-])c1	WT yeast gro inh 74, Lmaj promast 53
CCn1c(Cc2ccccc2)nnc1SCC(=O)Nc1ccccc1O	none
CCCS(=O)(=O)N1CCC(C(=O)NCCN2CCC(Cc3ccccc3)CC2)CC1	none
CCOC(=O)CSc1nnc(NC(=O)c2cc([N+](=O)[O-])cc([N+](=O)[O-])c2)s1	Lmaj promast 82
C/C(=N\Nc1ccc(F)cc1F)c1ccc(Br)s1	PMI act hi M6P 2.6
CN1CCN(S(=O)(=O)c2ccc(-c3ccccc3)cc2)CC1	Lmaj promast 86
CCC(C)NCCOCCOc1cc(C)c(Cl)c(C)c1 (stereo not drawn)	Lmaj promast 87

Screening results deposited in PubChem BioAssay by several laboratories.
